Experimental data as given in ChEMBL document CHEMBL3392999 (J Med Chem, 2014).
Active and inactive are the calls of the source. The rule behind the calls is not given here.

Columns and labels:
HT-29 = assay: Cytotoxicity against human HT-29 cells after 3 days by MTT assay; type: functional, cell-based; conditions: HT-29, 72 h
How it was run: (§1)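 HT-29, MCF-7 and HEK293 cells were grown in DMEM (1 g/L glucose, 2 mM glutamine, antibiotics, amphotericin, 10% FBS). Serial dilutions of compound in DMSO were added to 5 x 10^3 cells/well for 3 days at 37 °C, 5% CO2. MTT was then added for 4 h, formazan was dissolved in 0.04 N HCl/2-propanol and read at 550 nm, in triplicate. IC50 is the 50% growth inhibition. The ratios are HEK293 IC50 over HT-29 or MCF-7 IC50.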

HEK293 = assay: Cytotoxicity against human HEK293 cells after 3 days by MTT assay; type: cell-based; conditions: HEK293, 72 h; how it was run: as §1
[1] = Depolymerization of microtubule cytoskeleton in human A549 cells at 50 nM after 24 hrs by hoechst 33342-based fluorescence microscopy; type: cell-based
How it was run: (§2)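 A549 cells grown overnight on 12 mm round coverslips, then 24 h with compound or DMSO vehicle. Cells permeabilized with Triton X100 and fixed in 3.7% formaldehyde. Microtubules stained with DM1A α-tubulin monoclonal antibody, DNA with Hoechst 33342. Examined by epifluorescence microscopy with cooled CCD imaging; mitotic spindles inspected.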

[2] = Depolymerization of microtubule cytoskeleton in human A549 cells assessed as DNA forming a ball without microtubules at 50 nM after 24 hrs by hoechst 33342-based fluorescence microscopy; type: cell-based; how it was run: as §2
[3] = Depolymerization of microtubule cytoskeleton in human A549 cells assessed as aberrant mitosis at 50 nM after 24 hrs by hoechst 33342-based fluorescence microscopy; type: cell-based; how it was run: as §2
A549 [4] = assay: Cell cycle arrest at G2/M phase in human A549 cells at 50 nM after 20 hrs; type: functional, cell-based
How it was run: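 A549 human lung carcinoma cells in RPMI 1640 with 10% FCS, glutamine and antibiotics, exposed for 20 h to compound or DMSO vehicle. Cells were fixed, RNase-treated and stained with propidium iodide. DNA content was measured by flow cytometry to give G2/M fraction.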

[5] = Cytotoxicity against human A2780AD cells after 24 hrs by MTT assay; type: functional, cell-based; conditions: A2780 ADR
How it was run: (§3)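 Ovarian carcinoma A2780 and its P-glycoprotein-overexpressing MDR subline A2780AD were cultured in RPMI 1640 with 10% FCS, glutamine, antibiotics and 0.25 units/mL bovine insulin. Cytotoxicity was measured by a modified MTT assay. IC50 is 50% growth inhibition, averaged over three measurements. The resistance factor is A2780AD IC50 divided by A2780 IC50.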

MCF7 = assay: Cytotoxicity against human MCF7 cells after 3 days by MTT assay; type: functional, cell-based; conditions: MCF7, 72 h; how it was run: as §1
[6] = Selectivity ratio of IC50 for human HEK293 cells to IC50 for human HT29 cells; type: ADME, cell-based; conditions: HEK293 cells versus HT29 cells, read-out: Ratio IC50; how it was run: as §1
[7] = Selectivity ratio of IC50 for human HEK293 cells to IC50 for human MCF7 cells; type: ADME, cell-based; conditions: HEK293 cells versus MCF7 cells, read-out: Ratio IC50; how it was run: as §1
[8] = Depolymerization of microtubule cytoskeleton in human A549 cells at 5 uM after 24 hrs by hoechst 33342-based fluorescence microscopy; type: cell-based
How it was run: (§4)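 A549 cells were cultured overnight on 12 mm round coverslips, then incubated 24 h with ligand or DMSO vehicle. Cells were permeabilized with Triton X-100 and fixed with 3.7% formaldehyde. Microtubules were stained with DM1A anti-α-tubulin monoclonal antibody and DNA with Hoechst 33342, then examined by epifluorescence microscopy with a cooled CCD camera.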

A549 [9] = assay: Cell cycle arrest at G2/M phase in human A549 cells at 5 to 10 uM after 20 hrs; type: functional
How it was run: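 A549 cells (RPMI 1640, 10% FCS, glutamine, antibiotics) were exposed to ligand or DMSO vehicle for 20 h. They were then fixed, RNase-treated and stained with propidium iodide. DNA content was measured by flow cytometry, and G2/M accumulation was read at the lowest concentration giving maximal arrest.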

Tubulin (Homo sapiens) [10] = target: T1, Tubulin (Homo sapiens) (UniProt P68371+Q9H4B7+P0DPH7+P68366+Q13509+Q71U36+P04350+Q3ZCM7+P07437+P68363+Q9BQE3+Q6PEY2+Q13885+Q9BVA1+Q9BUF5); assay: Inhibition of purified tubulin (unknown origin) assessed as critical concentration of tubulin required to produce assembly at 25 uM after 30 mins by spectrophotometry; type: protein-complex assay
How it was run: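 Calf-brain tubulin (20 µM) was incubated 30 min at 37 °C in glycerol assembly buffer (3.4 M glycerol, 10 mM sodium phosphate, 1 mM EGTA, 1 mM GTP, pH 6.5) with ligand at varying concentrations or DMSO vehicle. The critical concentration for assembly was then calculated from the processed samples. Values are averages of replicate measurements.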

A2780 = assay: Cytotoxicity against human A2780 cells after 24 hrs by MTT assay; type: functional, cell-based; conditions: A2780, 24 h
[11] = Resistance factor, ratio of IC50 for human A2780AD cells to IC50 for human A2780 cells; type: functional, A2780 ADR; how it was run: as §3
Tubulin (Homo sapiens) [12] = target: T1, Tubulin (Homo sapiens); assay: Inhibition of purified tubulin (unknown origin) assessed as concentration of compound in dichloromethane solvent at 30 uM after 1 hr; type: protein-complex assay
How it was run: (§5)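 In one set, mixtures stood 1 h at 37 °C and were extracted with dichloromethane. In another, microtubules were allowed to assemble and were ultracentrifuged, and the supernatant and pellet were extracted separately. Ligand in each extract was quantified against a 30 µM tubulin-free reference.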

Tubulin (Homo sapiens) [13] = target: T1, Tubulin (Homo sapiens); assay: Inhibition of purified tubulin (unknown origin) assessed as concentration of compound in supernatant solution at 30 uM after 1 hr; type: protein-complex assay; how it was run: as §5
Tubulin (Homo sapiens) [14] = target: T1, Tubulin (Homo sapiens); assay: Inhibition of purified tubulin (unknown origin) assessed as concentration of compound in pellet solution at 30 uM after 1 hr; type: protein-complex assay; how it was run: as §5
[15] = Depolymerization of microtubule cytoskeleton in human A549 cells assessed as DNA forming a ball without microtubules at 5 uM after 24 hrs by hoechst 33342-based fluorescence microscopy; type: cell-based; how it was run: as §4
[16] = Depolymerization of microtubule cytoskeleton in human A549 cells assessed as DNA forming a ball without microtubules at 10 uM after 24 hrs by hoechst 33342-based fluorescence microscopy; type: cell-based; how it was run: as §4
[17] = Depolymerization of microtubule cytoskeleton in human A549 cells assessed as aberrant mitosis at 5 uM after 24 hrs by hoechst 33342-based fluorescence microscopy; type: cell-based; how it was run: as §4
[18] = Depolymerization of microtubule cytoskeleton in human A549 cells assessed as aberrant mitosis at 10 uM after 24 hrs by hoechst 33342-based fluorescence microscopy; type: cell-based; how it was run: as §4
[19] = Depolymerization of microtubule cytoskeleton in human A549 cells at 1 uM after 24 hrs by hoechst 33342-based fluorescence microscopy; type: cell-based; how it was run: as §4

Row | Compound | IC50 (HT-29) | IC50 (HEK293) | IC50 [5] | IC50 (MCF7) | selectivity ratio [6] | selectivity ratio [7] | Activity (Tubulin (Homo sapiens) [10]) | also measured
1 | COc1cc2c(c(OC)c1OC)-c1ccc(OC)c(=O)cc1[C@@H](NC(C)=O)CC2 [COLCHICINE] | 0.05 µM | 5 nM | 0.306 µM | – | – | – | – | Activity [1]: Active; Activity [2]: Active; Activity [3]: Active; Activity (A549 [4]): Active
2 | COc1cc2c(c(OC)c1OC)-c1ccc(OC)c(=O)cc1[C@@H](NC(=O)CCCCCCCCCCC(=O)OCCCCC[C@@H]1CC=CC(=O)O1)CC2 | 18 µM | 1400 nM | 26.5 µM | 330 nM | < 0.1 | 4.2 | 6.3 µM | Activity [8]: Active; Activity (A549 [9]): >80%; IC50 (A2780): 240 nM; Ratio IC50 [11]: 110; Activity (Tubulin (Homo sapiens) [12]): 6.9 µM; Activity (Tubulin (Homo sapiens) [13]): 2 µM; Activity (Tubulin (Homo sapiens) [14]): 5.7 µM; Activity [15]: Active; Activity [16]: Active; Activity [17]: Active; Activity [18]: Active
3 | COc1cc2c(c(OC)c1OC)-c1ccc(OC)c(=O)cc1[C@@H](NC(=O)CCCCCCCCCCCCCCC(=O)OCCCCC[C@H]1CC=CC(=O)O1)CC2 | 30 µM | 500 nM | – | 500 nM | < 0.1 | 1 | – | –
4 | COc1cc2c(c(OC)c1OC)-c1ccc(OC)c(=O)cc1[C@@H](NC(=O)CCCCCCC(=O)OCCCCC[C@H]1CC=CC(=O)O1)CC2 | 40 µM | 700 nM | – | 12000 nM | < 0.1 | < 0.1 | – | –
5 | COc1cc2c(c(OC)c1OC)-c1ccc(OC)c(=O)cc1[C@@H](NC(=O)CCCC(=O)OCCCCC[C@H]1CC=CC(=O)O1)CC2 | 65 µM | 400 nM | – | 19000 nM | < 0.1 | < 0.1 | – | –
6 | COc1cc2c(c(OC)c1OC)-c1ccc(OC)c(=O)cc1[C@@H](NC(=O)CCCCCCCCCCCCCCC(=O)OCCCCC[C@@H]1CC=CC(=O)O1)CC2 | 8 µM | 440 nM | – | 600 nM | < 0.1 | 0.7 | – | –
7 | CC(=O)O[C@@]12CO[C@@H]1C[C@H](O)[C@@]1(C)C(=O)[C@H](O)C3=C(C)[C@@H](OC(=O)[C@H](O)[C@@H](NC(=O)OC(C)(C)C)c4ccccc4)C[C@@](O)([C@@H](OC(=O)c4ccccc4)[C@H]21)C3(C)C | – | – | – | – | – | – | 0.9 µM | –
8 | C/C=C/C[C@H](C)[C@@H](OC)[C@@H](C)[C@H](O)C[C@H]1OC(=O)C=C[C@H]1CC [PIRONETIN] | – | – | 0.025 µM | – | 2.6 | 2.8 | > 15 µM | IC50 (A2780): 8 nM; Ratio IC50 [11]: 3
9 | COc1cc2c(c(OC)c1OC)-c1ccc(OC)c(=O)cc1[C@@H](NC(=O)CCCCCCCCCCC(=O)OCCCCC[C@H]1CC=CC(=O)O1)CC2 | 40 µM | 24000 nM | – | 300 nM | 0.6 | 80 | – | –
10 | COc1cc2c(c(OC)c1OC)-c1ccc(OC)c(=O)cc1[C@@H](NC(=O)CCCC(=O)OCCCCC[C@@H]1CC=CC(=O)O1)CC2 | 21 µM | 6000 nM | 59 µM | 700 nM | 0.3 | 8.7 | 6.6 µM | Activity [19]: Active; Activity (A549 [9]): >80%; IC50 (A2780): 500 nM; Ratio IC50 [11]: 118; Activity (Tubulin (Homo sapiens) [12]): 21.7 µM; Activity (Tubulin (Homo sapiens) [13]): 18.1 µM; Activity (Tubulin (Homo sapiens) [14]): 5.7 µM; Activity [15]: Active; Activity [16]: Active; Activity [17]: Active; Activity [18]: Active
11 | COc1cc2c(c(OC)c1OC)-c1ccc(OC)c(=O)cc1[C@@H](NC(=O)CCCCCCC(=O)OCCCCC[C@@H]1CC=CC(=O)O1)CC2 | 20 µM | 33000 nM | – | 290 nM | 1.6 | > 100 | – | –
